ChEMBL document CHEMBL3352121, “Modulation of Activity Profiles for Largazole-Based HDAC Inhibitors through Alteration of Prodrug Properties” (ACS Med Chem Lett, 2014)

Experiments:
[1] = target: T1, Histone deacetylase 4 (Homo sapiens, UniProt P56524); assay: Inhibition of HDAC4 (unknown origin) at 1 uM incubated for 30 mins in presence of BSA and DTT by fluorescence assay
Method in brief: (§1)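 Purified HDAC isoforms were tested up to a maximum of 1 μM. IC50 values are averages of duplicate experiments. Disulfide compounds were pretreated with DTT to reduce the disulfide bond.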

[2] = target: T2, Histone deacetylase 11 (Homo sapiens, UniProt Q96DB2); assay: Inhibition of HDAC11 (unknown origin) incubated for 3 hrs in presence of BSA and DTT by fluorescence assay; method in brief: as §1
T2 sequence (Q96DB2 whole entry): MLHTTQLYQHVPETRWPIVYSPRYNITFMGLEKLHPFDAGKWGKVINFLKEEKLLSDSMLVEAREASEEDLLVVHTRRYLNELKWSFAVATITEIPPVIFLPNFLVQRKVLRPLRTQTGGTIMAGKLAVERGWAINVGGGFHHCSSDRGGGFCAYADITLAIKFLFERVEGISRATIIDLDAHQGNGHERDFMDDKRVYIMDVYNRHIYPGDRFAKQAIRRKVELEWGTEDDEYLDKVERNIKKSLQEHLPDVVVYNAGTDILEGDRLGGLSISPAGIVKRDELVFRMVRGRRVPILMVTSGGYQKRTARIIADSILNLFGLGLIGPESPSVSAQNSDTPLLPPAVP

[3] = target: T1, Histone deacetylase 4; assay: Inhibition of HDAC4 (unknown origin) incubated for 30 mins in presence of BSA and DTT by fluorescence assay; method in brief: as §1
[4] = target: Histone deacetylase 2 (Homo sapiens, UniProt Q92769); assay: Inhibition of HDAC2 (unknown origin) incubated for 30 mins in presence of BSA and DTT by fluorescence assay
Sequence of Histone deacetylase 2 (Q92769 whole entry): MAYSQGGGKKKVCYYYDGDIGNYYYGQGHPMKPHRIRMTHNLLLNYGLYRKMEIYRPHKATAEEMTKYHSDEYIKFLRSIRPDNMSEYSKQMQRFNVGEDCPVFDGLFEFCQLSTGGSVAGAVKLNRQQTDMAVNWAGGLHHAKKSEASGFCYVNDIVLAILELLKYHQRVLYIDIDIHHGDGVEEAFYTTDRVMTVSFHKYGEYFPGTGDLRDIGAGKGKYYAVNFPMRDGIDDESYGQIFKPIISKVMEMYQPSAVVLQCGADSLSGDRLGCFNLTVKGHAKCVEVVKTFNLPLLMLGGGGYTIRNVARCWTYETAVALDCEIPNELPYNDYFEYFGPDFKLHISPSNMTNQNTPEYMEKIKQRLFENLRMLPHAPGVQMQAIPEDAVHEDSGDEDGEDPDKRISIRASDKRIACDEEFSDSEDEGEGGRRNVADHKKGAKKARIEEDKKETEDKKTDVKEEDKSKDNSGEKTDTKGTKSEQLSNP

[5] = target: Histone deacetylase 3 (Homo sapiens, UniProt O15379); assay: Inhibition of HDAC3 (unknown origin) incubated for 30 mins in presence of BSA and DTT by fluorescence assay; method in brief: as §1
Sequence of Histone deacetylase 3 (O15379 whole entry): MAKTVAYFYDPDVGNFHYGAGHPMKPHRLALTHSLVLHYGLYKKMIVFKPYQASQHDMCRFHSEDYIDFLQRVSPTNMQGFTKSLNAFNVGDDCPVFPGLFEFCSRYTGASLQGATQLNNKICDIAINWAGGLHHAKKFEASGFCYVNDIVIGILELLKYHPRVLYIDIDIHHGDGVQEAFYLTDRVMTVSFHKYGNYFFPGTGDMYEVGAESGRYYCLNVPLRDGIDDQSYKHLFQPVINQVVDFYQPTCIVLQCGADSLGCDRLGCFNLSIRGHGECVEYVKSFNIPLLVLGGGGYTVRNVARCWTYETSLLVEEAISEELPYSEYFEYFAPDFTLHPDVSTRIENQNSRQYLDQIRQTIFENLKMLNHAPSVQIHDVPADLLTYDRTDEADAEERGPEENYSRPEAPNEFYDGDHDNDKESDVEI

[6] = target: T3, Histone deacetylase 7 (Homo sapiens) (UniProt Q8WUI4); assay: Inhibition of HDAC7 (unknown origin) at 1 uM incubated for 30 mins in presence of BSA and DTT by fluorescence assay; method in brief: as §1
T3 sequence (whole entry): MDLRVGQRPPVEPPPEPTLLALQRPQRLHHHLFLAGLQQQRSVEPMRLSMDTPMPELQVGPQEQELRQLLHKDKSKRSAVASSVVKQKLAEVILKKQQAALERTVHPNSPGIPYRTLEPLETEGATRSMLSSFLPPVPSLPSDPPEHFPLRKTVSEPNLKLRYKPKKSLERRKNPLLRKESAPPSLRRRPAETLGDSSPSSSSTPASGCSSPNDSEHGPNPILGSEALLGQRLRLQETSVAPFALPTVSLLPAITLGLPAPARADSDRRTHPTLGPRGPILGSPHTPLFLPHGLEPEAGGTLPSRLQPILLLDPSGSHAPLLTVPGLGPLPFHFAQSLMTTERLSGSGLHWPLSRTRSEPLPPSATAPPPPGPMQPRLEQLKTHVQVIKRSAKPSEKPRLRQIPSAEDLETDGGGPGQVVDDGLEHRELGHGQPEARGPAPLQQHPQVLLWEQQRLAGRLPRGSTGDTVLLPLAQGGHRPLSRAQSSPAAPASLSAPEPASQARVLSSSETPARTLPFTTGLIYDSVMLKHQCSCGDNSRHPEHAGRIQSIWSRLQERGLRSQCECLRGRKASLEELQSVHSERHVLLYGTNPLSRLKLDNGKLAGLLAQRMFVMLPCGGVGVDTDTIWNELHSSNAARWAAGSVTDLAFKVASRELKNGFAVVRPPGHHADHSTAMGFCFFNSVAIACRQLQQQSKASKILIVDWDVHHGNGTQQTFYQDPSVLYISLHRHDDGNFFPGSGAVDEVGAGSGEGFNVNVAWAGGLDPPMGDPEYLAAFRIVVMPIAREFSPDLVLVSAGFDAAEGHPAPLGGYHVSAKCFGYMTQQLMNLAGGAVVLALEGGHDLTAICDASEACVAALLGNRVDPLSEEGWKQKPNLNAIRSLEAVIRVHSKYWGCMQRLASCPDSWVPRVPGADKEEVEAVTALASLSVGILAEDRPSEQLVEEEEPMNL

[7] = target: T4, Histone deacetylase 7 (Homo sapiens, UniProt Q8WUI4); assay: Inhibition of HDAC7 (unknown origin) incubated for 30 mins in presence of BSA and DTT by fluorescence assay; method in brief: as §1
T4 sequence (Q8WUI4 whole entry): T3 sequence (whole entry)

[8] = target: T5, Histone deacetylase 8 (Homo sapiens) (UniProt Q9BY41); assay: Inhibition of HDAC8 (unknown origin) at 1 uM incubated for 30 mins in presence of BSA and DTT by fluorescence assay; method in brief: as §1
T5 sequence (whole entry): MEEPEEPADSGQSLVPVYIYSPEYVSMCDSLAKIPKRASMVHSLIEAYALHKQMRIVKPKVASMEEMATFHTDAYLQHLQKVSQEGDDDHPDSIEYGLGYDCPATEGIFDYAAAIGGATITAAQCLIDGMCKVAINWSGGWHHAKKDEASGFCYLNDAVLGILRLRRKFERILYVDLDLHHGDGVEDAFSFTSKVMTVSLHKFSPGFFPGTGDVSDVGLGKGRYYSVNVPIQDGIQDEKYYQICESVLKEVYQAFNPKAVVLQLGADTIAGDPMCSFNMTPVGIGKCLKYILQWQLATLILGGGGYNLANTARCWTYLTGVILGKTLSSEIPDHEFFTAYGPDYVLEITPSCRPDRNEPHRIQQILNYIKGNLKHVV

[9] = target: T6, Histone deacetylase 5 (Homo sapiens, UniProt Q9UQL6); assay: Inhibition of HDAC5 (unknown origin) incubated for 30 mins in presence of BSA and DTT by fluorescence assay; method in brief: as §1
T6 sequence (Q9UQL6 whole entry): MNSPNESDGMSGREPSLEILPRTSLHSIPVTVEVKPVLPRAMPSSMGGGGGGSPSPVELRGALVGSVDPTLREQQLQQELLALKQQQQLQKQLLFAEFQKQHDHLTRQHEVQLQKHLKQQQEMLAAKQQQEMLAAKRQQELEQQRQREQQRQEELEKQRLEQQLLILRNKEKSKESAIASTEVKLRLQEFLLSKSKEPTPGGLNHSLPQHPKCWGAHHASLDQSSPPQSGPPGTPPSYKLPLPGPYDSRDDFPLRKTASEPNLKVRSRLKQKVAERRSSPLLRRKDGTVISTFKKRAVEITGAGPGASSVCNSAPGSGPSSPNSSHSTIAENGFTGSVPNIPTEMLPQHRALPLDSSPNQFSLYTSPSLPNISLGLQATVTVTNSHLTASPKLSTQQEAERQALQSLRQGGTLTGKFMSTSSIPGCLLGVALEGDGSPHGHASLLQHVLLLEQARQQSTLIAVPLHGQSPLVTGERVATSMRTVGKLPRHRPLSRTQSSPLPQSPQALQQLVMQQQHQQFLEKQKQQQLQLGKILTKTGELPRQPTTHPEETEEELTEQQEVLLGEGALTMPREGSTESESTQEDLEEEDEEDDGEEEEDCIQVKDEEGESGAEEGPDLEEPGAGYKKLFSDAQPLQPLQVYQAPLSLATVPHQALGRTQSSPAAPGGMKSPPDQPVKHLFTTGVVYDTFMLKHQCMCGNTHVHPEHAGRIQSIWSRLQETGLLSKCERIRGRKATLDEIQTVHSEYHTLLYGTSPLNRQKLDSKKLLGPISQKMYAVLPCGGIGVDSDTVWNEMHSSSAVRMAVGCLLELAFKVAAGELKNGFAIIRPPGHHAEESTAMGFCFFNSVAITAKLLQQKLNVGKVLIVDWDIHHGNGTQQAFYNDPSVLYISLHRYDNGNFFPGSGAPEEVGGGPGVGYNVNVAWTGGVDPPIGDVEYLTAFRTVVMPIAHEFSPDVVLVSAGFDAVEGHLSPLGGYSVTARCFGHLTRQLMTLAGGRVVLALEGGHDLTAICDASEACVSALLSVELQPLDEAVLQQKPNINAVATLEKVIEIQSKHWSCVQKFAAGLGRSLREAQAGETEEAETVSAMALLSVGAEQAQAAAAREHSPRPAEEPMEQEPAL

[10] = target: Histone deacetylase 1 (Homo sapiens, UniProt Q13547); assay: Inhibition of HDAC1 (unknown origin) incubated for 30 mins in presence of BSA and DTT by fluorescence assay
Sequence of Histone deacetylase 1 (Q13547 whole entry): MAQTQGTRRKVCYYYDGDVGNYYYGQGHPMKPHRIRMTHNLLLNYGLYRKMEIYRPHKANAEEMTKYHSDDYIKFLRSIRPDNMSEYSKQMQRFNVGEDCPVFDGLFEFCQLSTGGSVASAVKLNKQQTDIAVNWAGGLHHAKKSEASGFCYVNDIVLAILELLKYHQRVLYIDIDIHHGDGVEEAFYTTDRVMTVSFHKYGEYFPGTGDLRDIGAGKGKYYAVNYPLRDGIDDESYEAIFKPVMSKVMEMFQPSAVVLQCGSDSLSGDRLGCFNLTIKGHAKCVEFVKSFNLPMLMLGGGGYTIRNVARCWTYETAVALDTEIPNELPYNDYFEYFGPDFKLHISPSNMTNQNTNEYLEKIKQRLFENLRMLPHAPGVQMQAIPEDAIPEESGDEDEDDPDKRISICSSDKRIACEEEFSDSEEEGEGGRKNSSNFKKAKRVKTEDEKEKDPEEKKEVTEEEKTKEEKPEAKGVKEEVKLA

[11] = target: T7, Histone deacetylase 9 (Homo sapiens, UniProt Q9UKV0); assay: Inhibition of HDAC9 (unknown origin) incubated for 30 mins in presence of BSA and DTT by fluorescence assay; method in brief: as §1
T7 sequence (Q9UKV0 whole entry): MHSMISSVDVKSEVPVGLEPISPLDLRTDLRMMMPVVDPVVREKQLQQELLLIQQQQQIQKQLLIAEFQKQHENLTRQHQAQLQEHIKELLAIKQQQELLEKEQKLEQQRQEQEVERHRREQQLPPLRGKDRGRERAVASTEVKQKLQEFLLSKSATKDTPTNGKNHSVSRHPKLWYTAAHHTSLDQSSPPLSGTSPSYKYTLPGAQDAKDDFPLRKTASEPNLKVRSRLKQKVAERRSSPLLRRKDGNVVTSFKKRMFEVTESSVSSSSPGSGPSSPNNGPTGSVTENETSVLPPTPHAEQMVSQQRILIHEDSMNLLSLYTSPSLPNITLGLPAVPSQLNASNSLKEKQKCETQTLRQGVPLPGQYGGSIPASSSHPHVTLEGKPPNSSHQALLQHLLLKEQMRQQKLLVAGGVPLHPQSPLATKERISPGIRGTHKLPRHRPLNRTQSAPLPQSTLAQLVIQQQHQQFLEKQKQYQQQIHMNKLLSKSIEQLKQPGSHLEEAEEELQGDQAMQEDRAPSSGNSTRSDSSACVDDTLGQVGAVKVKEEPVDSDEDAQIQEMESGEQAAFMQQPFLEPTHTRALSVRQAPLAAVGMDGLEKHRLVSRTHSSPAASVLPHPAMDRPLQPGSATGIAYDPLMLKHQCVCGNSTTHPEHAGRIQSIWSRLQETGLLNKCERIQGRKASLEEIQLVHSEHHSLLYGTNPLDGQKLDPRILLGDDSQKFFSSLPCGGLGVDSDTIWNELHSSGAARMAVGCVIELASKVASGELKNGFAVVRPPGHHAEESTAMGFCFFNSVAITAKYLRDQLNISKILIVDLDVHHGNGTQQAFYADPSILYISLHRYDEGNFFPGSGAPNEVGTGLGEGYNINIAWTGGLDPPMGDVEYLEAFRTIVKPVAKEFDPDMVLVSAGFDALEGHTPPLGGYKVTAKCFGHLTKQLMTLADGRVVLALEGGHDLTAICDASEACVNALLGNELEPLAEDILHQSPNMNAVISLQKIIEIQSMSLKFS

[12] = target: T6, Histone deacetylase 5; assay: Inhibition of HDAC5 (unknown origin) at 1 uM incubated for 30 mins in presence of BSA and DTT by fluorescence assay; method in brief: as §1
[13] = Antiproliferative activity against human HCT116 cells after 48 hrs in presence of DTT by MTT assay; assay type: functional, cell-based; conditions: HCT-116, 48 h
Method in brief: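 Disulfide compounds were pretreated with DTT to reduce the disulfide bond before testing.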

[14] = target: T7, Histone deacetylase 9; assay: Inhibition of HDAC9 (unknown origin) at 1 uM incubated for 30 mins in presence of BSA and DTT by fluorescence assay; method in brief: as §1
[15] = target: Histone deacetylase (Homo sapiens) (UniProt Q13547+O15379+Q9UBN7+Q92769+Q9UQL6+Q8WUI4+Q9BY41+Q96DB2+P56524+Q9UKV0+Q969S8); assay: Inhibition of HDAC in human HCT116 cells assessed as increase in histone H3 (Lys9/14) hyperacetylation after 8 to 24 hrs by immunoblotting method; assay type: cell-based; conditions: HCT-116
Method in brief: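 HCT116 cells were treated across a dose range. Cellular HDAC inhibition was read as histone H3 (Lys9/14) hyperacetylation by immunoblot at 8 and 24 h post-treatment.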

T1 sequence (P56524 whole entry, canonical isoform): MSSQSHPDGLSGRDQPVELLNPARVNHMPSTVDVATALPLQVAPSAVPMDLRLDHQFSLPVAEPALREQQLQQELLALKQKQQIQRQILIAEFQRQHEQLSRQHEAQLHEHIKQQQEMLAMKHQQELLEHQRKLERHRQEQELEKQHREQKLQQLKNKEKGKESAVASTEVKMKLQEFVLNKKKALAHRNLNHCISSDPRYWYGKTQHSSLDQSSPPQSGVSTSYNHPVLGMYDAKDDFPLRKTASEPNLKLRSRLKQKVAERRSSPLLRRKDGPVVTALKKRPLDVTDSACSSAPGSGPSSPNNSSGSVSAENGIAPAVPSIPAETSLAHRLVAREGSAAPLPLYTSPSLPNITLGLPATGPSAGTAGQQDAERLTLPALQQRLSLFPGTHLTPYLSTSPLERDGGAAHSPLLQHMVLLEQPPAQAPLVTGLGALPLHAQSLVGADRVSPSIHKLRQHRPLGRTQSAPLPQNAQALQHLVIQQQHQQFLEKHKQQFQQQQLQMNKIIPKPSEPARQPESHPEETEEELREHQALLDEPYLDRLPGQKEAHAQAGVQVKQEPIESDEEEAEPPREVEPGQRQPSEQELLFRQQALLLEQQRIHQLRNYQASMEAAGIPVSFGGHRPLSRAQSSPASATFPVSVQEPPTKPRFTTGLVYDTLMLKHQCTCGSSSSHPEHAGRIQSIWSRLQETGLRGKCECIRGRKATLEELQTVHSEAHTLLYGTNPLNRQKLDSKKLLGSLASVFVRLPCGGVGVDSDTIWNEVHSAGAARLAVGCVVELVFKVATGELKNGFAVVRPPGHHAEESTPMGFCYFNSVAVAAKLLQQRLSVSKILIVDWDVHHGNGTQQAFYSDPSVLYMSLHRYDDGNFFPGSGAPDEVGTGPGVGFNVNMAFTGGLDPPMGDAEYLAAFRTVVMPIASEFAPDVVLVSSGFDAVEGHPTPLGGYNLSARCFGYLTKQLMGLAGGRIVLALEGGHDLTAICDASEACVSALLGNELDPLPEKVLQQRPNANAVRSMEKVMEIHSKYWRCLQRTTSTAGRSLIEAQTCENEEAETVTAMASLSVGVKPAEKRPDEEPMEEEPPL

CC(C)[C@@H]1NC(=O)[C@]2(C)CSC(=N2)c2csc(n2)CNC(=O)C[C@@H](/C=C/CCSSCC/C=C/[C@@H]2CC(=O)NCc3nc(cs3)C3=N[C@@](C)(CS3)C(=O)N[C@@H](C(C)C)C(=O)O2)OC1=O
inhibition [1]: < 20% | IC50 [2]: 0.1 nM | IC50 [3]: Not Active | IC50 [4]: 0.5 nM | IC50 [5]: 0.3 nM | inhibition [6]: < 20% | IC50 [7]: Not Active | inhibition [8]: 40% | IC50 [9]: Not Active | IC50 [10]: 0.3 nM | IC50 [11]: Not Active | inhibition [12]: < 20% | IC50 [13]: 12 nM | inhibition [14]: < 20% | inhibition [15]: Dose-dependent effect

CC(C)[C@@H]1NC(=O)[C@]2(C)CSC(=N2)c2csc(n2)CNC(=O)C[C@@H](/C=C/CCSSC[C@H](NC(=O)OC(C)(C)C)C(=O)OC(C)(C)C)OC1=O
inhibition [1]: < 20% | IC50 [2]: 0.2 nM | IC50 [3]: Not Active | IC50 [4]: 0.9 nM | IC50 [5]: 0.6 nM | inhibition [6]: < 20% | IC50 [7]: Not Active | inhibition [8]: 35% | IC50 [9]: Not Active | IC50 [10]: 0.4 nM | IC50 [11]: Not Active | inhibition [12]: < 20% | IC50 [13]: 13 nM | inhibition [14]: < 20% | inhibition [15]: Dose-dependent effect
